Source: PMC12753540 (Investigational New Drugs, 2025)
Several values for one entry are separate records, joined by “and”; a condition that tells them apart may be missing. Equal entries are not always repeated. Marks after values point to notes of the source that are not given here.

How the values were obtained:
advanced solid tumors = details: monotherapy, cited from earlier work
[1] = Phase 1 study: safety and tolerability; assay type: in vivo, human (Japanese patients with advanced solid tumors)
Outline: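 Oral dosing was 240 mg BID on Days 1–7 (Cohort 1) or 160 mg BID on Days 1–14 (Cohort 2) of 28-day cycles, after a single dose on C0D1, using a rolling-6 escalation design. DLTs were assessed over Cycles 0 and 1. AEs were coded by MedDRA and graded by CTCAE v4.03. The TEAE window ran from first dose to 30 (+7) days after the last dose or discontinuation. Relatedness was judged by the investigator. Data were summarized descriptively for all patients who received ≥1 dose.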

[2] = cited from earlier work
[3] = system: advanced gastric cancer, metastatic melanoma, non-small-cell lung cancer; details: in combination with durvalumab; phase 2 studies; cited from earlier work
[4] = Phase 1 study: plasma pharmacokinetics, non-compartmental analysis; assay type: in vivo, human (Japanese patients); details: for tmax, Median (range) / Cmax / Vd/F / half-life: oral; for tmax, Median (range) / Cmax / Vd/F / half-life / Tmax: plasma; for Cmax / Vd/F / half-life / Tmax: human; for Vd/F: Arithmetic mean (SD); for half-life: t1/2, Arithmetic mean (SD); for Tmax: po, Median (range)
[5] = system: advanced solid malignancies; experiment: Phase 1 study: antitumor activity; assay type: in vivo, human (Japanese patients); details: for Best overall response: Complete response / Best overall response: Partial response: confirmed; for Best overall response: Stable disease: maintained ≥ 7 weeks from Cycle 1 Day 1; for Median PFS: Kaplan-Meier, data cutoff May 25, 2023
Outline: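 Oral twice-daily dosing on Days 1–7 of 28-day cycles, after a single oral dose on C0D1 (4-day Cycle 0). Tumors were imaged by CT or MRI at baseline, then by the same method every 8 weeks (±1 week) until progression, per RECIST 1.1. CR/PR needed confirmation ≥4 weeks later, and SD had to last ≥7 weeks from C1D1. ORR was limited to measurable disease, with Clopper-Pearson 95% CI; PFS by Kaplan–Meier.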

[6] = Cohort 1 240 mg BID (n = 6), Any grade
[7] = Cohort 2 160 mg BID (n = 6), Any grade
[8] = Multiple-dose administration, Cohort 1 240 mg BID (n = 6)
[9] = Multiple-dose administration, Cohort 2 160 mg BID (n = 6)
[10] = Single-dose administration, Cohort 1 240 mg (n = 6)
[11] = Single-dose administration, Cohort 2 160 mg (n = 6)
[12] = 160 mg, Single-dose administration, Cohort 2 160 mg (n = 6)
[13] = 240 mg, Single-dose administration, Cohort 1 240 mg (n = 6)

C[C@@H]1COCCN1c1cc(C2([S@](C)(=N)=O)CC2)nc(-c2cc[nH]c3nccc2-3)n1 [ceralasertib]
Disease control (evaluable patients) (advanced solid tumors; 39 of 66 evaluable patients): 59%
Confirmed partial response (advanced solid tumors; 66 evaluable patients): 5 n
Stable disease or unconfirmed PR (advanced solid tumors; 66 evaluable patients): 34 n
Any DLT ([1]; Cohort 1 240 mg BID (n = 6)): 1 (16.7)* n (%)
Any SAE ([1]; Cohort 1 240 mg BID (n = 6)): 0 n (%)
Any SAE related to treatment ([1]; Cohort 1 240 mg BID (n = 6)): 0 n (%)
Any SAE related to treatment, Grade ≥ 3 ([1]; Cohort 1 240 mg BID (n = 6)): 0 n (%)
Any SAE, Grade ≥ 3 ([1]; Cohort 1 240 mg BID (n = 6)): 0 n (%)
Any TEAE ([1]; Cohort 1 240 mg BID (n = 6)): 6 (100) n (%)
Any TEAE leading to death ([1]; Cohort 1 240 mg BID (n = 6)): 0 n (%)
Any TEAE leading to discontinuation of ceralasertib ([1]; Cohort 1 240 mg BID (n = 6)): 1 (16.7)* n (%)
Any TEAE leading to discontinuation of ceralasertib, Related to treatment ([1]; Cohort 1 240 mg BID (n = 6)): 1 (16.7)* n (%)
Any TEAE leading to dose interruption of ceralasertib ([1]; Cohort 1 240 mg BID (n = 6)): 0 n (%)
Any TEAE leading to dose interruption of ceralasertib, Related to treatment ([1]; Cohort 1 240 mg BID (n = 6)): 0 n (%)
Any TEAE leading to dose reduction of ceralasertib ([1]; Cohort 1 240 mg BID (n = 6)): 1 (16.7) n (%)
Any TEAE leading to dose reduction of ceralasertib, Related to treatment ([1]; Cohort 1 240 mg BID (n = 6)): 1 (16.7) n (%)
Any TEAE, Grade ≥ 3 ([1]; Cohort 1 240 mg BID (n = 6)): 1 (16.7)* n (%)
Any TRAE ([1]; Cohort 1 240 mg BID (n = 6)): 5 (83.3) n (%)
Any TRAE leading to death ([1]; Cohort 1 240 mg BID (n = 6)): 0 n (%)
Any TRAE, Grade ≥ 3 ([1]; Cohort 1 240 mg BID (n = 6)): 1 (16.7)* n (%)
TEAE: Anemia [1, 6]: 3 n (%)
TEAE: Constipation [1, 6]: 2 n (%)
TEAE: Nausea [1, 6]: 3 n (%)
TEAE: Neutrophil count decreased [1, 6]: 2 n (%)
TEAE: Platelet count decreased [1, 6]: 2 n (%)
Any DLT ([1]; Cohort 2 160 mg BID (n = 6)): 1 (16.7)^† n (%)
Any SAE ([1]; Cohort 2 160 mg BID (n = 6)): 2 (33.3) n (%)
Any SAE related to treatment ([1]; Cohort 2 160 mg BID (n = 6)): 1 (16.7)^† n (%)
Any SAE related to treatment, Grade ≥ 3 ([1]; Cohort 2 160 mg BID (n = 6)): 1 (16.7)^† n (%)
Any SAE, Grade ≥ 3 ([1]; Cohort 2 160 mg BID (n = 6)): 2 (33.3) n (%)
Any TEAE ([1]; Cohort 2 160 mg BID (n = 6)): 6 (100) n (%)
Any TEAE leading to death ([1]; Cohort 2 160 mg BID (n = 6)): 0 n (%)
Any TEAE leading to discontinuation of ceralasertib ([1]; Cohort 2 160 mg BID (n = 6)): 0 n (%)
Any TEAE leading to discontinuation of ceralasertib, Related to treatment ([1]; Cohort 2 160 mg BID (n = 6)): 0 n (%)
Any TEAE leading to dose interruption of ceralasertib ([1]; Cohort 2 160 mg BID (n = 6)): 1 (16.7)^† n (%)
Any TEAE leading to dose interruption of ceralasertib, Related to treatment ([1]; Cohort 2 160 mg BID (n = 6)): 1 (16.7)^† n (%)
Any TEAE leading to dose reduction of ceralasertib ([1]; Cohort 2 160 mg BID (n = 6)): 1 (16.7)^† n (%)
Any TEAE leading to dose reduction of ceralasertib, Related to treatment ([1]; Cohort 2 160 mg BID (n = 6)): 1 (16.7)^† n (%)
Any TEAE, Grade ≥ 3 ([1]; Cohort 2 160 mg BID (n = 6)): 2 (33.3) n (%)
Any TRAE leading to death ([1]; Cohort 2 160 mg BID (n = 6)): 0 n (%)
Any TRAE, Grade ≥ 3 ([1]; Cohort 2 160 mg BID (n = 6)): 1 (16.7)^† n (%)
TEAE: Anemia [1, 7]: 4 n (%)
TEAE: Nausea [1, 7]: 4 n (%)
TEAE: Platelet count decreased [1, 7]: 4 n (%)
TEAE: White blood cell count decreased [1, 7]: 3 n (%)
Patients with grade ≥ 3 treatment-emergent adverse event ([1]; both cohorts, 12 patients treated): 3 patients
Overall tolerability ([1]; monotherapy, both regimens): well tolerated with an acceptable safety profile
Patients with low grade (grade ≤ 2) events only ([1]; of 12 patients enrolled): 9 patients
Median tmax ([2]; Caucasian patients, PATRIOT study): 0.5 to 4 h
Mean t1/2 after single dosing ([2]; PATRIOT studies, at higher doses): 11.2 to 12.8 h
Objective response rates (ORR) [3]: 14 to 31%
AUCss, Geometric mean (CV%) [4, 8]: 94,970 (20.38) ng x h/mL
AUCss,last, Geometric mean (CV%) [4, 8]: 92,140 (20.55) ng x h/mL
CLss/F, Arithmetic mean (SD) [4, 8]: 2.568 (0.4725) L/h
Css,max, Geometric mean (CV%) [4, 8]: 11,970 (16.26) ng/mL
tss,max, Median (range) ([4]; Multiple-dose administration, Cohort 1 240 mg BID (n = 6), Cycle 1 Day 7): 1.97 (0.95–2.83) h
AUCss, Geometric mean (CV%) [4, 9]: 57,400 (17.41) ng x h/mL
AUCss,last, Geometric mean (CV%) [4, 9]: 56,020 (17.05) ng x h/mL
CLss/F, Arithmetic mean (SD) [4, 9]: 2.822 (0.4864) L/h
Css,max, Geometric mean (CV%) [4, 9]: 8132 (16.01) ng/mL
tss,max, Median (range) ([4]; Multiple-dose administration, Cohort 2 160 mg BID (n = 6), Cycle 1 Day 8): 1.87 (0.52–2.92) h
AUC(0–12), Geometric mean (CV%) [4, 10]: 54,260 (12.8) ng x h/mL
AUCinf, Geometric mean (CV%) [4, 10]: 102,800 (20.67) ng x h/mL
AUClast, Geometric mean (CV%) [4, 10]: 100,700 (19.14) ng x h/mL
CL/F, Arithmetic mean (SD) [4, 10]: 2.4 L/h and 2.375 (0.4926) L/h
Vz/F, Arithmetic mean (SD) [4, 10]: 40.47 (7.307) L
t1/2, Arithmetic mean (SD) [4, 10]: 12.24 (3.472) h
tmax, Median (range) [4, 10]: 2.04 (1.98–3.97) h
AUC(0–12), Geometric mean (CV%) [4, 11]: 39,160 (16.33) ng x h/mL
AUCinf, Geometric mean (CV%) [4, 11]: 71,440 (29.19) ng x h/mL
AUClast, Geometric mean (CV%) [4, 11]: 69,120 (25.54) ng x h/mL
CL/F, Arithmetic mean (SD) [4, 11]: 2.3 L/h and 2.318 (0.6707) L/h
Vz/F, Arithmetic mean (SD) [4, 11]: 43.03 (8.284) L
tmax, Median (range) [4, 11]: 1.92 (0.85–2.13) h
Cmax ([4]; 160 mg): 6550 ng/mL
Vd/F ([4]; 160 mg, Vss/F, Multiple-dose administration, Cohort 2 160 mg BID (n = 6)): 35.3 L
half-life [4, 12]: 13.9 h
Cmax ([4]; 240 mg): 7670 ng/mL
Vd/F ([4]; 240 mg, Vss/F, Multiple-dose administration, Cohort 1 240 mg BID (n = 6)): 33.8 L
Vd/F ([4]; 240 mg, Vz/F, Single-dose administration, Cohort 1 240 mg (n = 6)): 40.5 L
half-life [4, 13]: 12.2 h
Tmax [4, 12]: 1.9 h
Tmax [4, 13]: 2 h
Accumulation of ceralasertib in plasma ([4]; multiple administrations at 160 mg or 240 mg): up to 1.8 fold
Arithmetic mean TCP ([4]; range across both cohorts, multiple dosing): 0.82–0.94
Dose proportionality of exposure ([4]; single and multiple dosing, 160 mg and 240 mg): A trend suggesting a dose-proportional increase in exposure
Best overall response: Not evaluable ([5]; Cohort 1 240 mg BID (n = 6)): 1 (16.7) n (%)
Best overall response: Not evaluable, No post-baseline assessment ([5]; Cohort 1 240 mg BID (n = 6)): 1 (16.7) n (%)
Best overall response: Objective response ([5]; Cohort 1 240 mg BID (n = 6)): 0 n (%)
Best overall response: Progressive disease ([5]; Cohort 1 240 mg BID (n = 6)): 3 n (%) and 3 (50.0) n (%)
Best overall response: Complete response ([5]; Cohort 1 240 mg BID (n = 6)): 0 n (%)
Best overall response: Partial response ([5]; Cohort 1 240 mg BID (n = 6)): 0 n (%)
Best overall response: Stable disease ([5]; Cohort 1 240 mg BID (n = 6)): 2 n (%) and 2 (33.3) n (%)
Median PFS ([5]; Cohort 1 240 mg BID): 2.1 months
Best overall response: Not evaluable ([5]; Cohort 2 160 mg BID (n = 6)): 0 n (%)
Best overall response: Not evaluable, No post-baseline assessment ([5]; Cohort 2 160 mg BID (n = 6)): 0 n (%)
Best overall response: Objective response ([5]; Cohort 2 160 mg BID (n = 6)): 0 n (%)
Best overall response: Progressive disease ([5]; Cohort 2 160 mg BID (n = 6)): 2 n (%) and 2 (33.3) n (%)
Best overall response: Complete response ([5]; Cohort 2 160 mg BID (n = 6)): 0 n (%)
Best overall response: Partial response ([5]; Cohort 2 160 mg BID (n = 6)): 0 n (%)
Best overall response: Stable disease ([5]; Cohort 2 160 mg BID (n = 6)): 4 n (%) and 4 (66.7) n (%)
Median PFS ([5]; Cohort 2 160 mg BID): 3.3 months
Patients with best objective response of stable disease ([5]; both cohorts in total, 12 patients): 6 patients
